Calls of active or inactive are those of the source. The rule behind the calls is not given here.
Tests used:
[1] = biological target: Carbonic anhydrase 1 (Homo sapiens) (UniProt P00915); experiment: Binding affinity to human CA1 by phenol red dye based stopped flow CO2 hydration assay; details: filed as activator
Summary of the method: (§1)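 Purified recombinant human CA isoforms. CA-catalysed CO2 hydration was followed by stopped-flow with phenol red at 557 nm, taking initial rates over 10–100 s from at least six traces of the first 5–10% of reaction. Uncatalysed rates were subtracted. Activator stocks were 0.1 mM in deionised water, diluted down to 0.1 nM in assay buffer. K_A came from non-linear least-squares Michaelis–Menten fitting.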

[2] = biological target: Carbonic anhydrase 2 (Homo sapiens) (UniProt P00918); experiment: Binding affinity to human CA2 by phenol red dye based stopped flow CO2 hydration assay; summary of the method: as §1
[3] = biological target: Carbonic anhydrase 3 (Homo sapiens) (UniProt P07451); experiment: Binding affinity to human CA3 by phenol red dye based stopped flow CO2 hydration assay; details: filed as activator; summary of the method: as §1
[4] = biological target: Carbonic anhydrase 4 (Homo sapiens) (UniProt P22748); experiment: Binding affinity to human CA4 by phenol red dye based stopped flow CO2 hydration assay; details: filed as activator; summary of the method: as §1
[5] = biological target: Carbonic anhydrase 5A, mitochondrial (Homo sapiens) (UniProt P35218); experiment: Binding affinity to human CA5a by phenol red dye based stopped flow CO2 hydration assay; details: filed as activator; summary of the method: as §1
[6] = biological target: Carbonic anhydrase 5B, mitochondrial (Homo sapiens) (UniProt Q9Y2D0); experiment: Binding affinity to human CA5b by phenol red dye based stopped flow CO2 hydration assay; details: filed as activator; summary of the method: as §1
[7] = biological target: Carbonic anhydrase 6 (Homo sapiens) (UniProt P23280); experiment: Binding affinity to human CA6 by phenol red dye based stopped flow CO2 hydration assay; details: filed as activator; summary of the method: as §1
[8] = biological target: Carbonic anhydrase 7 (Homo sapiens) (UniProt P43166); experiment: Binding affinity to human CA7 by phenol red dye based stopped flow CO2 hydration assay; details: filed as activator; summary of the method: as §1
[9] = biological target: Carbonic anhydrase 9 (Homo sapiens) (UniProt Q16790); experiment: Binding affinity to human CA9 by phenol red dye based stopped flow CO2 hydration assay; details: filed as activator; summary of the method: as §1
[10] = biological target: Carbonic anhydrase 12 (Homo sapiens) (UniProt O43570); experiment: Binding affinity to human CA12 by phenol red dye based stopped flow CO2 hydration assay; details: filed as activator; summary of the method: as §1
[11] = biological target: Carbonic anhydrase 13 (Homo sapiens) (UniProt Q8N1Q1); experiment: Binding affinity to human CA13 by phenol red dye based stopped flow CO2 hydration assay; details: filed as activator; summary of the method: as §1
[12] = biological target: Carbonic anhydrase 14 (Homo sapiens) (UniProt Q9ULX7); experiment: Binding affinity to human CA14 by phenol red dye based stopped flow CO2 hydration assay; details: filed as activator; summary of the method: as §1
[13] = biological target: T1, Amine oxidase [flavin-containing] A (Homo sapiens, UniProt P21397); experiment: Inhibition of human recombinant MAO-A assessed as inhibition of 4-hydroxyquinoline formation using kynuramine as substrate by fluorescence spectrophotometry analysis
T1 sequence (P21397 whole entry): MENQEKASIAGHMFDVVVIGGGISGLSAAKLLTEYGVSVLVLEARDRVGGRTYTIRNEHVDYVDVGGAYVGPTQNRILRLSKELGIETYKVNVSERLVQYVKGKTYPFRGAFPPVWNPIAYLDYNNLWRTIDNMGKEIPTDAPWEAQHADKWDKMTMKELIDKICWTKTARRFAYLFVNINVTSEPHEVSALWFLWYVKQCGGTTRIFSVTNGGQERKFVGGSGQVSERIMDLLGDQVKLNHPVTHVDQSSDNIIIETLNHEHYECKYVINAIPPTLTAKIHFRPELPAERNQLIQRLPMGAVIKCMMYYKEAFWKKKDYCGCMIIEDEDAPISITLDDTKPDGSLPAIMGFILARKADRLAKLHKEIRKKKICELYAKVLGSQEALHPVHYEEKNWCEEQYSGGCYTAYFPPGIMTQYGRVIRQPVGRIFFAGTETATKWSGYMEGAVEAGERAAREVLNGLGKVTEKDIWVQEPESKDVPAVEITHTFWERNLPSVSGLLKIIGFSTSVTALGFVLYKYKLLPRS
Summary of the method: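 Recombinant human MAO-A with kynuramine as substrate. The 4-hydroxyquinoline product was quantified by fluorescence spectrophotometry, and IC50 values were determined.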

[14] = biological target: T2, Amine oxidase [flavin-containing] B (Homo sapiens, UniProt P27338)
T2 sequence (P27338 whole entry): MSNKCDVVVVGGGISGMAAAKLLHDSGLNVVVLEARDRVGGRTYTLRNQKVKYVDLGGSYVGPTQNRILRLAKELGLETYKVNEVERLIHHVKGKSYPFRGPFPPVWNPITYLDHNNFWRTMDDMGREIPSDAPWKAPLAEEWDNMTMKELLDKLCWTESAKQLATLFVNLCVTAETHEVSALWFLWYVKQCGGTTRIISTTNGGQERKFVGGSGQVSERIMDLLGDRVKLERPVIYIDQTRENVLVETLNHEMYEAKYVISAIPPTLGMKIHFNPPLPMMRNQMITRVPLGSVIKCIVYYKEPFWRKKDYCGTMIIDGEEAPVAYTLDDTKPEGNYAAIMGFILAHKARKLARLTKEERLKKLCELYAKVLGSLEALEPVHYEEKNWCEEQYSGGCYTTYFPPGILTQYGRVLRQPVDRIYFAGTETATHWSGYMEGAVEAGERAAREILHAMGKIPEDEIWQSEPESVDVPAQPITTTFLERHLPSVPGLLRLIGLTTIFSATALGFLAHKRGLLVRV

Mus musculus [15] = experiment: Pro-cognitive activity in C57Bl6 mouse assessed as attenuation of long-term memory deficit by measuring increase in exploration time for novel object at 50 nmol/uL, icv measured after 24 hrs by novel object recognition test; assay type: functional, organism-based
Summary of the method: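 Male adult C57Bl6 mice (8–9 weeks), lateral-ventricle cannula implanted one week before. 10-min habituation to empty open-field arena; 24 h later, 5-min acquisition with two identical objects, followed immediately by 5 µL i.c.v. infusion at 1 µL/min. 5-min retention test 24 h after acquisition with one familiar and one novel object; percentage exploration time per object, two-way ANOVA with Bonferroni.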

Mus musculus [16] = experiment: Pro-cognitive activity in C57Bl6 mouse assessed as attenuation of long-term memory deficit by measuring increase in exploration time for novel object by measuring discrimination index at 50 nmol/uL, icv measured after 24 hrs by novel object recognition test; assay type: functional
Summary of the method: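 Novel object recognition in adult male C57Bl6 mice. Habituation was 10 min in an empty arena. Twenty-four hours later, mice explored two identical objects for 5 min, then received an immediate 5 µL lateral-ventricle infusion at 1 µL/min. A 5-min retention test with one familiar and one novel object followed 24 h later. Scores were % exploration time and DI = (tN−tF)/(tN+tF).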

Mus musculus [17] = experiment: Pro-cognitive activity in C57Bl6 mouse assessed as attenuation of long-term memory deficit by measuring increase in exploration time for novel juvenile at 25 nmol/uL, icv measured after 48 hrs by novel object recognition test; assay type: functional, organism-based
Summary of the method: (§2)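 Male adult C57Bl6 mice (8–9 weeks), lateral-ventricle cannula implanted 7 days earlier. Social recognition: 10-min habituation to arena with two empty cups; 24 h later 10-min acquisition with an unfamiliar juvenile (3–4 weeks) under one wire cup. Immediately after, 5 µL i.c.v. infusion at 1 µL/min. Retention at 48 h with familiar and novel juvenile; percentage time exploring each cup (snout-to-cup contact).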

Mus musculus [18] = experiment: Pro-cognitive activity in C57Bl6 mouse assessed as attenuation of long-term memory deficit by measuring increase in exploration time for novel juvenile at 50 nmol/uL, icv measured after 48 hrs by novel object recognition test; assay type: functional, organism-based; summary of the method: as §2
Mus musculus [19] = experiment: Pro-cognitive activity in C57Bl6 mouse assessed as attenuation of long-term memory deficit by measuring increase in exploration time for novel juvenile by measuring discrimination index at 25 nmol/uL, icv measured after 48 hrs by novel object recognition test; assay type: functional
Summary of the method: (§3)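 Social recognition in adult male C57Bl6 mice with intracerebroventricular cannulae. Habituation was 10 min with two empty cups. Twenty-four hours later, a novel 3–4-week-old juvenile was placed under one cup for 10 min of exploration, followed immediately by a 5 µL infusion at 1 µL/min. Retention 48 h later offered familiar versus novel juvenile, scoring snout-to-cup contact. DI = (tN−tF)/(tN+tF).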

Mus musculus [20] = experiment: Pro-cognitive activity in C57Bl6 mouse assessed as attenuation of long-term memory deficit by measuring increase in exploration time for novel juvenile by measuring discrimination index at 50 nmol/uL, icv measured after 48 hrs by novel object recognition test; assay type: functional; summary of the method: as §3
Mus musculus [21] = experiment: Pro-cognitive activity in C57Bl6 mouse assessed as attenuation of long-term memory deficit by measuring increase in exploration time for novel object by measuring discrimination index at 25 nmol/uL, icv measured after 24 hrs by novel object recognition test

Carbonic anhydrase 5A, mitochondrial (Homo sapiens), sequence (P35218 whole entry): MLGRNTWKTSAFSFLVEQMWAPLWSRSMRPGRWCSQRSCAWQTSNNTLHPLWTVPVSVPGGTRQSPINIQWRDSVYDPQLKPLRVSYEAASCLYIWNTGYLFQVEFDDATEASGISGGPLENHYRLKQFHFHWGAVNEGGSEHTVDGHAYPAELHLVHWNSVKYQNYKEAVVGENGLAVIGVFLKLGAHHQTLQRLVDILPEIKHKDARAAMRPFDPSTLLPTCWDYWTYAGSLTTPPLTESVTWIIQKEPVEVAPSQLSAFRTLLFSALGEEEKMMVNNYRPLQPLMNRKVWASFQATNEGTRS
Carbonic anhydrase 4 (Homo sapiens), sequence (P22748 whole entry): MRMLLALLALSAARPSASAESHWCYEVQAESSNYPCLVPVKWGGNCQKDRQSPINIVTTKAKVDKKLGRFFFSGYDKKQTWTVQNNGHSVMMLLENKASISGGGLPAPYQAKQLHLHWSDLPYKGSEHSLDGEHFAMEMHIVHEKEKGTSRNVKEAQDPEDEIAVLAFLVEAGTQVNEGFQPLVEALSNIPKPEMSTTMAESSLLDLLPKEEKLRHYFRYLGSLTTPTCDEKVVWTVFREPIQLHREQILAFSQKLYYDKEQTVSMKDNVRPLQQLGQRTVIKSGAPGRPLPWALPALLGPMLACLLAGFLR
Carbonic anhydrase 3 (Homo sapiens), sequence (P07451 whole entry): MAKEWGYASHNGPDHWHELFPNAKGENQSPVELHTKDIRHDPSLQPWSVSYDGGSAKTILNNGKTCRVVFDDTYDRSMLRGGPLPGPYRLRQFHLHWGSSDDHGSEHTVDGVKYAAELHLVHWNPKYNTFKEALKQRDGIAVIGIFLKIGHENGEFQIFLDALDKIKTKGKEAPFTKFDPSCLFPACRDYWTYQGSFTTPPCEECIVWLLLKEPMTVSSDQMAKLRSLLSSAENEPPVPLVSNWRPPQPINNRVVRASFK
Carbonic anhydrase 1 (Homo sapiens), sequence (P00915 2-261 limits assumed): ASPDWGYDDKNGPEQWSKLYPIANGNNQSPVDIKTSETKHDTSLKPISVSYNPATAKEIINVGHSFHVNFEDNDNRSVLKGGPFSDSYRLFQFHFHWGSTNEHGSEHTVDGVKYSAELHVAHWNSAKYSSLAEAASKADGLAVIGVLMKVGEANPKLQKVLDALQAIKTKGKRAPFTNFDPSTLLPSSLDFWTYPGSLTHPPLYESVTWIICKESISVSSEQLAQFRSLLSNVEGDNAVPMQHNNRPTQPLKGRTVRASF
Carbonic anhydrase 7 (Homo sapiens), sequence (P43166 whole entry): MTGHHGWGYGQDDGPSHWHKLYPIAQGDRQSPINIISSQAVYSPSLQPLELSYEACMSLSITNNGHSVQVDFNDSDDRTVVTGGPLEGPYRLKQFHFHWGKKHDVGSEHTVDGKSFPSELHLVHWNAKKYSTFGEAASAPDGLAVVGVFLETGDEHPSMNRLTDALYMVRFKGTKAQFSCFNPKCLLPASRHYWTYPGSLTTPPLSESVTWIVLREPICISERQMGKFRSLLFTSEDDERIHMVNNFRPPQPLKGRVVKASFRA
Carbonic anhydrase 12 (Homo sapiens), sequence (O43570 whole entry): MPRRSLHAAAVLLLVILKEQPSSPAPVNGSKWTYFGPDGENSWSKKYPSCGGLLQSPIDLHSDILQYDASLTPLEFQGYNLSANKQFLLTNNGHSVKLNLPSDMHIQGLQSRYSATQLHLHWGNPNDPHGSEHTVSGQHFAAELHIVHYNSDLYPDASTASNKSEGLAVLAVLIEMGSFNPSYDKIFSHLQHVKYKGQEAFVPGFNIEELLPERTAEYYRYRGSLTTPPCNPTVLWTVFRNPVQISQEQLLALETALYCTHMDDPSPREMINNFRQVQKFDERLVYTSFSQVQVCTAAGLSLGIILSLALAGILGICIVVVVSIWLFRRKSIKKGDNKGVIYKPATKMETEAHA
Carbonic anhydrase 5B, mitochondrial (Homo sapiens), sequence (Q9Y2D0 whole entry): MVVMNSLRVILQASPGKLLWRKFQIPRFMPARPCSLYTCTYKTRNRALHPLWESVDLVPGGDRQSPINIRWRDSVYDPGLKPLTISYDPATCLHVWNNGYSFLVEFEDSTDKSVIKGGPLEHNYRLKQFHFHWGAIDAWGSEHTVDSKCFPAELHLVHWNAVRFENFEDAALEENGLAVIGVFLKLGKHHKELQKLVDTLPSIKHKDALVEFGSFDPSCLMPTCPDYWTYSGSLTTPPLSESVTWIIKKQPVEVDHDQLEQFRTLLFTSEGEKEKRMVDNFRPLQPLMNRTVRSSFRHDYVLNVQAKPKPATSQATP
Carbonic anhydrase 6 (Homo sapiens), sequence (P23280 whole entry): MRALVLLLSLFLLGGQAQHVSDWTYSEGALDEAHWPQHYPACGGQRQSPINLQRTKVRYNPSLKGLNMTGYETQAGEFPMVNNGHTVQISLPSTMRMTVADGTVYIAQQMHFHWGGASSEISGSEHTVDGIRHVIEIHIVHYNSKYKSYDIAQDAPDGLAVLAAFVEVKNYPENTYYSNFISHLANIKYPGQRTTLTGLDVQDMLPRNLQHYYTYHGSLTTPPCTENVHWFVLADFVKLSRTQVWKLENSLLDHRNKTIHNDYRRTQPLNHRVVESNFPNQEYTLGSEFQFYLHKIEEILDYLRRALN
Carbonic anhydrase 14 (Homo sapiens), sequence (Q9ULX7 whole entry): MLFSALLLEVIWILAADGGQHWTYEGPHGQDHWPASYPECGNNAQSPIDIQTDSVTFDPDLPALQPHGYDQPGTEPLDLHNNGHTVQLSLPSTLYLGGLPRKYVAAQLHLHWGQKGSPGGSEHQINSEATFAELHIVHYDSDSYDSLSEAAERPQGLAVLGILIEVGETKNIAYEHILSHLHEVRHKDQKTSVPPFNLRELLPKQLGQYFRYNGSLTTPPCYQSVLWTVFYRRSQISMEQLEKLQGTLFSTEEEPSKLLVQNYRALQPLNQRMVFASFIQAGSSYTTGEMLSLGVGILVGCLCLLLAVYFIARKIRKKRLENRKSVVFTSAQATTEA
Carbonic anhydrase 13 (Homo sapiens), sequence (Q8N1Q1 whole entry, looked up): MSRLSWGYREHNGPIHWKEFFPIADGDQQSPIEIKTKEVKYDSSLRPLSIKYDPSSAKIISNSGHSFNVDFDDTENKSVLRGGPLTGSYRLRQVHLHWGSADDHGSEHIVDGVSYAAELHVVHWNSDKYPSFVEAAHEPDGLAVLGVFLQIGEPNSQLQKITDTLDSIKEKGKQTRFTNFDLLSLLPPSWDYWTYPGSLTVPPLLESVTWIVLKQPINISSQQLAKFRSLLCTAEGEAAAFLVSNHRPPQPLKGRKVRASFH

Compound	Ka [1] [µM]	Ka [2] [µM]	Ka [3] [µM]	Ka [4] [µM]	Ka [5] [µM]	Ka [6] [µM]	Ka [7] [µM]	Ka [8] [µM]	Ka [9] [µM]	Ka [10] [µM]	Ka [11] [µM]	Ka [12] [µM]	IC50 [13] [µM]	IC50 [14] [µM]	also measured
Cc1ccccc1[Se]CC(C)N (stereo not drawn)	12.1	> 100	54.1	2.7	20	23.7	71.6	14.2	83.3	51.8	49.3	4.7	5.17	16.7	
COc1cc([Te]CC(C)N)cc(OC)c1OC (stereo not drawn)	9.5	> 100	60.6	4.4	9.4	29.5	69.2	14.3	85.2	32.7	58.3	1.2			
CC(N)C[Te]c1ccccc1 (stereo not drawn)	9.9	> 100	59.7	5.9	14.2	21.7	73.1	41.2	22.2	52.5	49.7	3.2	25.4		
COc1ccc([Te]CC(C)N)cc1 (stereo not drawn)	4.6	> 100	77.3	8.2	3.3	22.5	37.8	44.9	47.9	52.8	38.2	9.5	14	84.2	
CC(N)CSc1ccc(Br)cc1 (stereo not drawn)	7.7	> 100	5.4	7.4	12.4	22.7	61.6	14.8	63.3	72.9	54.4	3.8	3.89		
Cc1ccc([Te]CC(C)N)cc1 (stereo not drawn)	8.2	> 100	73.5	5.3	4	15.7	23.6	21.9	74.4	80.4	82.7	2.4	6.66		
Cc1cccc(C)c1[Se]CC(C)N (stereo not drawn)	6	> 100	90.8	9.5	20.9	22.7	31.4	21.4	81.2	78.2	83.3	1.1	1.68	2.79	
CC(N)C[Se]c1ccc(F)cc1 (stereo not drawn)	19.6	> 100	13.1	6.1	13.1	20.2	48.5	13.4	22.8	90.6	46.9	2.6	10.5	13.4	
N[C@H](Cc1ccccc1)C(=O)O [D-PHENYLALANINE]															Activity (Mus musculus [15]): Active; Activity_index (Mus musculus [16]): 0.375; Activity (Mus musculus [17]): inactive; Activity (Mus musculus [18]): Active; Activity_index (Mus musculus [19]): 0.009; Activity_index (Mus musculus [20]): 0.291; Activity_index (Mus musculus [21]): 0.075
Cc1ccc([Se]CC(C)N)cc1 (stereo not drawn)	5.2	> 100	20.3	2.2	9.1	15.7	30.5	10.4	82.5	89.7	68.6	8.3	2.03	36.5	
CC(N)CSc1cccc(Br)c1 (stereo not drawn)	13.5	> 100	91.7	2.2	12.9	11.5	30.9	11.4	77.9	87.9	49.3	2.9	7.82		
CC(N)C[Se]c1ccc(N(C)C)cc1 (stereo not drawn)	22.1		72.6	9.4	14	21.8	76.5	12.1	70.1	58.5	44.1	6.7	7.15	21.3	Ka ([2]; filed as activator): 45.1 µM
COc1ccc([Se]CC(C)N)cc1 (stereo not drawn)	21.4	> 100	66.8	8.7	20.3	25.8	46.4	23.3	73.2	68.8	60.4	8.7	1.21	36.8	
CC(N)CSc1ccccc1Br (stereo not drawn)	9.5	> 100	70.8	2.4	13.3	12.8	55.9	23.2	56.6	46.7	90.9	3.6	0.724	64.8	
